# High-throughput results: PubChem, The Scripps Research Institute Molecular Screening Center
# NPY1 pot ag: potentiates or activates human NPY-Y1 receptor; P25929; NPY-Y1 expressing cells, potentiator/agonist activation; activation, % at 3.6 µM; 0.37% of 220,000 active; in the data active = activation above about 33%, passing the limit was not always enough;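 note: cells stimulated with NPY at EC10 then isoproterenol at EC100; 0% = low agonist plus stimulus and 100% = saturating agonist plus stimulus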
# S1P4 agonist: activates the human S1P4 receptor. O95977. S1P4-expressing cell line, agonist reporter assay. activation, % at 4.98 µM. 0.35% of 220,000 active. AID 1509; in the data active = activation above about 11%;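 note: 0% = DMSO vehicle and 100% = reference agonist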
# Target sequence (O95977 whole entry, looked up): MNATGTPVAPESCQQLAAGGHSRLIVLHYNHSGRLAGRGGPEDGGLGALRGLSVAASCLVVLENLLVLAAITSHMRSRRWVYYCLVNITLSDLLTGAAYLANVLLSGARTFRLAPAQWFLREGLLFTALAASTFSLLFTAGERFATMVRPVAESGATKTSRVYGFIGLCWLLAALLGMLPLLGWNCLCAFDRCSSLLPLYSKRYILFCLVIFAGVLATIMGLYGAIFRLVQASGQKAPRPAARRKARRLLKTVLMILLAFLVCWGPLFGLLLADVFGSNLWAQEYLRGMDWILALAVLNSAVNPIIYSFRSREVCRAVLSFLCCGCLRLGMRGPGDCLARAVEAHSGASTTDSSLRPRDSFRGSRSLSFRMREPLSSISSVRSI
# NPY Y2 blocker: blocks the human neuropeptide Y Y2 receptor | P49146 | NPY-Y2 expressing cells, antagonist mode | inhibition, % at 2.7 µM | 0.99% of 140,000 active;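 note: 0% = vehicle with agonist challenge and 100% = reference antagonist with challenge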
# S1P4 antagonist: antagonists of human S1P4 receptor | S1P4-expressing cells, antagonist mode, reporter read-out | inhibition, % at 4.98 µM | 0.26% of 220,000 active; in the data active = inhibition above about 29%;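 note: 0% = wells stimulated with agonist and 100% = vehicle wells without agonist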
# NPY2 pot ag: human NPY-Y2 potentiation or agonism, primary screen; P49146; cells expressing NPY-Y2, potentiator/agonist read-out; activation, % at 3.6 µM; 0.45% of 220,000 active; AID 1359; in the data active = activation above about 27%;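 note: cells stimulated with NPY near EC25 plus isoproterenol at EC100; 0% = vehicle plus submaximal agonist and 100% = vehicle plus saturating agonist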
# NPY-Y1 antag: NPY-Y1 (human) receptor antagonism; P25929; HEK293-CNG Y1 cells, membrane potential fluorescence; NPY at EC95, then isoproterenol; inhibition, % at 3.6 µM; 1% of 200,000 active; AID 1040;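 active = inhibition above the campaign mean inhibition of all tested compounds plus 3 SD, cut at about 20% in these data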;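 note: 0% = DMSO wells given NPY plus isoproterenol and 100% = isoproterenol alone without NPY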
#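 material = HEK293 cells with Y1 receptor plus CNG channel | also added = NPY 25 nM then isoproterenol 1 µM plus Ro 20-1724 25 µM | schedule = dye 3 h, compound 60 min room temperature, stimulation 45 min | measured by = membrane potential fluorescence | benchmarks = high control isoproterenol alone, low control NPY with isoproterenol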
# NPY-Y1 ant conf: confirmation of human neuropeptide Y receptor Y1 antagonists. shares compounds with NPY-Y1 antag. HEK293-CNG NPY-Y1, membrane potential fluorescence, cAMP; NPY challenge against isoproterenol-raised cAMP. inhibition, % at 3.6 µM. 21% of 1,200 active. AID 1254; in the data active = inhibition above about 20%;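 note: 0% = vehicle with agonist plus stimulus and 100% = stimulus alone without agonist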
# NPY2 antag ctr: human NPY-Y2 antagonism in NPY-Y1 counter-screen | 28% of 1,200 active | HEK293 NPY-Y2 CNG membrane potential fluorescence; cells given NPY, then isoproterenol | inhibition, % at 3.6 µM | AID 1255 | shares compounds with NPY-Y1 antag;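 note: 0% = DMSO with agonist challenge and 100% = reference antagonist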
# An asterisk follows results filed as active; nt = no result given. In the library only some 2.4% were active in any assay of this set; here they are far more common. Cut-off read from the data, not from the text of the source, unless noted: active = inhibition above about 17%; inactive = the rest.
SMILES,NPY1 pot ag,S1P4 agonist,NPY Y2 blocker,S1P4 antagonist,NPY2 pot ag,NPY-Y1 antag,NPY-Y1 ant conf,NPY2 antag ctr
COc1ccc(CN(C(=O)c2nsc(Cl)c2Cl)C(C(=O)NC2CCCCC2)c2ccc(OC)cc2)cc1 (configuration not stated),-24,3,17,8,-24,22*,20,16
CCOc1cc(C2C3=C(CC(C)(C)CC3=O)Nc3n[nH]c(C)c32)ccc1O (configuration not stated),-16,2,nt,-20,-10,42*,26*,40*
Cn1c(N)c(C(=O)COc2ccc(Cl)cc2Cl)c(=O)n(C)c1=O,7,3,nt,1,3,5,nt,nt
Cc1cc(=O)oc2cc(OC(=O)c3ccco3)ccc12,2,2,nt,-7,3,0,nt,nt
COc1ccc(N2CCc3c(C)nc4c(OC)cc(OC)cc4c32)cc1,-31,-1,nt,-3,-18,34*,26*,24*
CCOc1ccccc1-c1nc(C(N)=O)c2[nH]c(=O)n(-c3cccc(C)c3)c2n1,4,2,17,-18,-5,24*,13,6
CCC/C=C(\CCC)C(NC(=O)OCC(C)C)c1ccc(C(=O)OC)cc1 (configuration not stated),-41,0,14,4,-7,22*,27*,26*
COc1ccc(C(CC(=O)O)NC(=O)c2ccccc2)cc1OC (configuration not stated),-1,1,-2,-2,4,2,nt,nt
CCOC(=O)C1(CCCc2ccccc2)CCN(C2CCSCC2)CC1,-10,0,nt,-12,-10,52*,29*,15
Cc1ccc2c(c1)NC(=O)C(CC(=O)NC1CCCCC1C)O2 (configuration not stated),2,-5,1,-6,3,-2,nt,nt
CCCc1ccc(Oc2cn[nH]c2-c2ccc(O)cc2O)cc1,34,1,1,-5,33,-7,nt,nt
CC(C)CCNC(=O)/C=C/c1ccc(Br)cc1,-25,-1,15,-7,-12,20*,8,5
COC(=O)c1ccc(C2C(Oc3ccc(OC)cc3)C(=O)N2CCc2ccc(F)cc2)cc1 (configuration not stated),-12,-2,16,-9,0,21*,7,7
Cc1cccc(NC(=O)C2C3CCC4C(CCC32)C4(Cl)Cl)c1 (configuration not stated),-8,0,16,-10,-1,28*,15,6
O=C1CSC(c2cn(-c3ccccc3)nc2-c2cc3ccccc3oc2=O)N1Cc1ccccc1 (configuration not stated),-28,-1,3,-14,-15,11,nt,nt
COc1ccc(C(=O)c2coc3ccc(O)c(CN4CCCC4)c23)cc1,-39,-1,16,4,-23,21*,16,21*
O=C(O)c1ccc(NS(=O)(=O)c2ccc3nnn(O)c3c2)cc1,12,-2,2,-19,-6,5,nt,nt
COc1ccc(-c2[nH]c(-c3ccc(C)cc3)nc2SCC(=O)NC2CCCC2)cc1,-6,1,0,5,-2,4,nt,nt
Brc1ccc(-c2noc(COc3ccc4ccccc4c3)n2)o1,-70,0,14,-24,-49,29*,17,10
Cc1cc(Cl)c(OCCOCCN2CCCC(C)C2)c(Br)c1 (configuration not stated),-23,0,nt,12,-28,23*,5,11
CC(C)C[C@@H](CN(C)N=O)N(C[C@H](Cc1ccccc1)N(CCc1ccccc1)N=O)N=O,-6,7,nt,2,1,1,nt,nt
CCC1=NC(c2ccc(OC)cc2OC)N(O)C1(C)C (configuration not stated),11,0,0,12,2,2,nt,nt
COc1ccc(CN2CCC(CO)(CCOc3ccccc3)CC2)c(OC)c1C,-15,0,nt,-18,-22,24*,11,17
C/C=C(\C)CN1CCc2cc(OC)c(OC)cc2C1,-8,1,4,-17,-1,-1,nt,nt
COc1ccc(-n2nc3c(c2NC(=O)c2c(-c4ccccc4Cl)noc2C)CS(=O)(=O)C3)cc1,6,0,11,-2,2,38*,9,11
SMILES,NPY1 pot ag,S1P4 agonist,NPY Y2 blocker,S1P4 antagonist,NPY2 pot ag,NPY-Y1 antag,NPY-Y1 ant conf,NPY2 antag ctr
Cc1ccc(C2C(C(=O)c3cccs3)=C(O)C(=O)N2c2nnc(C)s2)cc1 (configuration not stated),-2,1,nt,6,-16,27*,31*,21*
Cc1ccc(-n2cc(CN(C)Cc3ncc[nH]3)c(-c3cccc(C)c3)n2)cc1,4,0,nt,-4,1,4,nt,nt
O=C(COC(=O)COc1cccc(F)c1)NCCC1=CCCCC1,-2,0,nt,-28,14,-4,nt,nt
N#Cc1c(N2CCN(C(=O)c3ccccc3)CC2)nc(-c2ccccc2)c2c1CCCC2,-18,0,6,0,-8,27*,17,11
Cc1ccc(Nc2nc(-c3c(C)nc4ncccn34)cs2)cc1,-3,1,10,-13,-10,24*,0,12
COc1ccc(-c2cc(-c3n[nH]c(=S)n3-c3cc(OC)ccc3OC)[nH]n2)cc1,-70,2,5,-13,-36,27*,23*,44*
O=C1NCCN(Cc2cccc(Oc3ccccc3)c2)C1CC(=O)N1CCCO1 (configuration not stated),1,-1,nt,-7,-12,2,nt,nt
COc1ccc(Cn2nnnc2C(c2cccs2)N2CCN(c3ccc([N+](=O)[O-])cc3)CC2)cc1 (configuration not stated),3,0,0,-2,7,-6,nt,nt
O=C(NC1CCCC1)C(c1ccncc1)N(Cc1ccccc1)C(=O)Cc1cccs1 (configuration not stated),-7,-1,8,-17,3,21*,4,6
Cc1nn(C)cc1CN1CCC(CO)(CCOc2ccccc2)CC1,-13,-2,nt,-4,-17,6,nt,nt
FC(F)(F)c1cc(-c2ccco2)nc(-n2nc(C(F)(F)F)cc2C2CC2)n1,-31,1,17,-7,-5,21*,14,10
COc1ccc(CN(C)CC(=O)c2c(N)n(Cc3ccccc3)c(=O)n(C)c2=O)c(OC)c1,-38,0,14,13,-3,24*,11,8
O=C(c1cc(COc2c(F)cccc2F)on1)N1CCc2ccccc2C1,-29,2,nt,-6,-23,11,nt,nt
CC(=O)NNc1ccc(C(F)(F)F)cc1[N+](=O)[O-],-2,2,3,-29,1,-1,nt,nt
O=C(O)c1ccc2c(c1)SC1=NS(=O)(=O)CCN12,11,-1,nt,-3,-13,nt,nt,nt
Cc1ccc(NC(=O)OCc2cn(-c3ccc(Cl)cc3)nn2)cc1,-21,2,15,-13,-7,29*,18,18*
COc1ccc(-c2cc(C(=O)Nc3ccc(O)cc3)c3ccccc3n2)cc1OC,-14,1,nt,7,-28,nt,nt,nt
C/C(=N/Nc1nc(-c2ccccc2)cc(-c2ccccc2)n1)c1ccc(N)cc1,6,0,4,-9,8,-5,nt,nt
